ChEMBL document CHEMBL2069286, “Discovery and biological evaluation of novel 4-amino-2-phenylpyrimidine derivatives as potent and orally active GPR119 agonists” (Bioorg Med Chem, 2012)
pIC50: −log10 of the molar value. The source made the active and inactive calls. No cut-off for these calls is given here.

Tests used:
Mus musculus [1] = assay: Antihyperglycemic activity in ICR mouse assessed as reduction in glucose levels at 3 mg/kg, po dosed post overnight fasting by oral glucose tolerance test; assay type: functional; parameters: scale not given: the % may be the effect or the level left
In short: (§1)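 Eight-week-old male ICR mice, fasted overnight, dosed orally with compound in 0.5% methylcellulose or vehicle alone. Oral glucose 2 g/kg given 10 min later. Tail-vein blood taken 30 min after glucose, and glucose measured by Glucose CII test.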

[2] = target: T1, Glucose-dependent insulinotropic receptor (Homo sapiens) (UniProt Q8TDV5); assay: Agonist activity at human GPR119 expressed in HEK293 cells assessed as stimulation of cAMP level incubated for 6 hrs by luciferase activity based luminometry; assay type: functional, cell-based
T1 sequence (whole entry): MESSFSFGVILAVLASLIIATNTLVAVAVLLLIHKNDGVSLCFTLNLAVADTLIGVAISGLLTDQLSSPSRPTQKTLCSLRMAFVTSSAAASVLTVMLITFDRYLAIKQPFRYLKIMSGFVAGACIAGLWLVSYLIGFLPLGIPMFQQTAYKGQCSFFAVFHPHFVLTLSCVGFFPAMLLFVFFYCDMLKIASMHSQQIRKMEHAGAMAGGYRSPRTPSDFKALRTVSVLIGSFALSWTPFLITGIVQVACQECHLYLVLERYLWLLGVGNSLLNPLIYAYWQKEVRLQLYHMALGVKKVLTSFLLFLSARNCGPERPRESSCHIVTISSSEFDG
In short: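 HEK293 cells stably expressing human GPR119 plus pCRE-luciferase reporter; 2.5×10^4 cells/well, overnight at 37 °C in 5% CO₂, then compound (DMSO) at 0.01–10 μM for 6 h. Lysis in 0.2% Triton X-100/PBS pH 7.4, luminometer read of luciferase. Triplicates per concentration. EC = concentration matching the response of reference agonist at 10 μM.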

[3] = target: T1, Glucose-dependent insulinotropic receptor (Homo sapiens); assay: Intrinsic activity at human GPR119 expressed in HEK293 cells assessed as stimulation of cAMP level at 10 uM incubated for 6 hrs by luciferase activity based luminometry relative to 10 uM 2-(2-(4-bromophenyl)-6-methylpyrimidin-4-ylamino)ethanol; assay type: functional, cell-based
In short: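 Same HEK293 hGPR119/pCRE-luciferase system with 6 h exposure, lysis in 0.2% Triton X-100/PBS and luciferase read, triplicate wells. Test compound at 10 μM; response expressed as % of the luciferase signal given by the reference agonist at 10 μM.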

Cytochrome P450 1A2 = target: T2, Cytochrome P450 1A2 (Homo sapiens, UniProt P05177); assay: Inhibition of CYP1A2; assay type: ADME
T2 sequence (P05177 whole entry): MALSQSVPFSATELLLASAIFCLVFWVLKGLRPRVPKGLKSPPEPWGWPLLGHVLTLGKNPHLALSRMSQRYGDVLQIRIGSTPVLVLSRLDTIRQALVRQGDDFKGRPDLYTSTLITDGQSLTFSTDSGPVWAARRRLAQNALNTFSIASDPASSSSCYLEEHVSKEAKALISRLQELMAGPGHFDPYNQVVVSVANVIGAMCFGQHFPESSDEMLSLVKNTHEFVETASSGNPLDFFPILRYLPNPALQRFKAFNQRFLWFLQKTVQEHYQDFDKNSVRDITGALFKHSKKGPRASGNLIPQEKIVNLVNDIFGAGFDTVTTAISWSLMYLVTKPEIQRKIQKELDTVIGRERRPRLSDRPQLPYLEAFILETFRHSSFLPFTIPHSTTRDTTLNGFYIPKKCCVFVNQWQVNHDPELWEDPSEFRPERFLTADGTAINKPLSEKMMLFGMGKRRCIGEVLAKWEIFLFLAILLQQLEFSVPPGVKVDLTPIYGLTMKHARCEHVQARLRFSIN

Mus musculus [4] = assay: Antihyperglycemic activity in ICR mouse assessed as reduction in glucose levels at 1 mg/kg, po dosed post overnight fasting by oral glucose tolerance test; assay type: functional; parameters: scale not given: the % may be the effect or the level left; in short: as §1
[5] = Stability in human liver microsomes; assay type: ADME, Microsome; settings: read-out: Stability
Mus musculus [6] = assay: Antidiabetic activity in kk/Ay mouse assessed as reduction in blood glucose at 3 mg/kg, po once daily for week by Glucose cII test; assay type: functional, organism-based; parameters: dose 3 mg/kg
In short: (§2)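 Eight-week-old male kk/Ay mice, n = 8 per group, dosed orally once daily for one week at 3 mg/kg, with 0.5% methylcellulose vehicle group. Fed-state tail-vein blood for glucose (Glucose CII), insulin and triglyceride (Triglyceride E-test). Pancreas weighed, homogenized, extracted with acid-ethanol, spun 10 min at 3000 g, supernatant insulin assayed. Mean ± SE; Dunnett's test.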

[7] = Tmax in mouse at 3 mg/kg, po; assay type: ADME, organism-based; parameters: dose 3 mg/kg, route oral; settings: in vivo
[8] = Tmax in monkey at 3 mg/kg, po; assay type: ADME, organism-based, Macaca mulatta; parameters: dose 3 mg/kg, route oral; settings: rhesus monkey, in vivo
[9] = Half life in mouse at 1 mg/kg, iv; assay type: ADME, organism-based; parameters: dose 1 mg/kg, route intravenous; settings: in vivo
[10] = Half life in monkey at 1 mg/kg, iv; assay type: ADME, organism-based, Macaca mulatta; parameters: dose 1 mg/kg, route intravenous; settings: rhesus monkey, in vivo
[11] = Volume of distribution at steady state in mouse at 1 mg/kg, iv; assay type: ADME, organism-based; parameters: dose 1 mg/kg, route intravenous; settings: in vivo, read-out: Vdss
[12] = Volume of distribution at steady state in monkey at 1 mg/kg, iv; assay type: ADME, organism-based, Macaca mulatta; parameters: dose 1 mg/kg, route intravenous; settings: rhesus monkey, in vivo, read-out: Vdss
[13] = Total clearance in mouse at 1 mg/kg, iv; assay type: ADME, organism-based; parameters: dose 1 mg/kg, route intravenous; settings: in vivo
[14] = Total clearance in monkey at 1 mg/kg, iv; assay type: ADME, organism-based, Macaca mulatta; parameters: dose 1 mg/kg, route intravenous; settings: rhesus monkey, in vivo
[15] = Oral bioavailability in mouse at 3 mg/kg; assay type: ADME, organism-based; settings: in vivo
[16] = Oral bioavailability in monkey at 3 mg/kg; assay type: ADME, organism-based, Macaca mulatta; settings: rhesus monkey, in vivo
Mus musculus [17] = assay: Antidiabetic activity in kk/Ay mouse assessed as reduction in plasma insulin at 3 mg/kg, po once daily for week; assay type: functional, organism-based; parameters: dose 3 mg/kg; in short: as §2
Mus musculus [18] = assay: Antidiabetic activity in kk/Ay mouse assessed as reduction in plasma triglyceride level at 3 mg/kg, po once daily for week by Triglyceride E-test; assay type: functional, organism-based; parameters: dose 3 mg/kg; in short: as §2
Mus musculus [19] = assay: Antidiabetic activity in kk/Ay mouse assessed as improvement in pancreatic insulin level at 3 mg/kg, po once daily for week
Mus musculus [20] = assay: Antihyperglycemic activity in ICR mouse assessed as reduction in glucose levels at 10 mg/kg, po dosed post overnight fasting by oral glucose tolerance test; assay type: functional; parameters: scale not given: the % may be the effect or the level left

SMILES | Activity (Mus musculus [1]) | EC [2] [µM] | Intrinsic activity [3] | pIC50 (Cytochrome P450 1A2) | also measured
Cc1cc(NCCc2ccc[n+]([O-])c2)nc(-c2ccc(Br)c(F)c2)n1 | 30% | 0.22 | 573% |  | 
Cc1cc(NCCc2cc[nH]c(=O)c2)nc(-c2cc(F)c(Br)cc2F)n1 | 23% | 0.017 | 1080% |  | 
CCc1cc(NC[C@@H](O)CO)nc(-c2ccc(Cl)c(F)c2)n1 |  | 0.39 | 266% | 5.68 | Activity (Mus musculus [4]): 24%; CLint scaled [5]: 236 mL/min/kg
Cc1cc(NCCc2cc[nH]c(=O)c2)nc(-c2cc(F)c(Cl)cc2F)n1 | 21% | 0.0069 | 722% |  | 
Cc1cc(NCCc2ccc[n+]([O-])c2)nc(-c2cc(F)c(Br)cc2F)n1 | 23% | 0.11 | 588% | 5.14 | 
CCc1cc(NC[C@@H](O)CO)nc(-c2cc(F)c(Br)cc2F)n1 |  | 0.22 | 391% | 4.60 | Activity (Mus musculus [4]): 19%
CCc1cc(NC[C@@H](O)CO)nc(-c2cc(F)c(Cl)cc2F)n1 |  | 0.28 | 497% | 4.46 | Activity (Mus musculus [6]): Active; Activity (Mus musculus [4]): 25%; CLint scaled [5]: < 20 mL/min/kg; Tmax [7]: 6 min; Tmax [8]: 2.2 h; half-life [9]: 2.2 h; half-life [10]: 4.6 h; Vd [11]: 6.9 L/kg; Vd [12]: 4.7 L/kg; clearance [13]: 35.9 mL/min/kg; clearance [14]: 12 mL/min/kg; bioavailability [15]: 86%; bioavailability [16]: 51%; Activity (Mus musculus [17]): Active; Activity (Mus musculus [18]): Active; Activity (Mus musculus [19]): Active
Cc1cc(NCCc2cc[nH]c(=O)c2)nc(-c2ccc(Br)c(F)c2)n1 | 10% | 0.021 | 617% |  | 
Cc1cc(NC[C@@H](O)CO)nc(-c2ccc(Br)c(F)c2)n1 |  | 1.2 | 346% | 5.77 | 
Cc1cc(NCCc2ccc[n+]([O-])c2)nc(-c2cc(F)c(Cl)cc2F)n1 | 27% | 0.21 | 536% | 5.43 | 
Cc1cc(NCCc2ccc[n+]([O-])c2)nc(-c2ccccc2)n1 |  |  | inactive |  | 
Cc1cc(NCCc2ccc[n+]([O-])c2)nc(-c2ccc(Br)cc2)n1 | inactive | 1.2 | 325% |  | Activity (Mus musculus [20]): 38%
Cc1cc(NCCc2ccc[n+]([O-])c2)nc(-c2ccc(Cl)cc2)n1 |  | 0.7 | 376% |  | 
Cc1cc(NCCc2ccc[n+]([O-])c2)nc(-c2ccc(Cl)c(Cl)c2)n1 | 15% | 0.72 | 430% |  | 
Cc1cc(NCCc2ccc[n+]([O-])c2)nc(-c2ccc(Cl)c(F)c2)n1 | 25% | 0.33 | 450% |  | 
CCc1cc(NCCc2cc[nH]c(=O)c2)nc(-c2cc(F)c(Cl)cc2F)n1 | 25% | 0.013 | 578% |  | 
CCc1ccc(CCOc2ccc(CC3SC(=O)NC3=O)cc2)nc1 (configuration not stated) |  |  |  |  | Activity (Mus musculus [6]): Active; Activity (Mus musculus [17]): Active; Activity (Mus musculus [18]): Active
Cc1cc(NCCc2ccc[n+]([O-])c2)nc(-c2ccc(Br)cc2F)n1 | 19% | 1.5 | 268% |  | 
Cc1cc(NC[C@H](O)CO)nc(-c2ccc(Br)c(F)c2)n1 |  | 2.3 | 257% |  | 
CCc1cc(NC[C@@H](O)CO)nc(-c2ccc(Br)c(F)c2)n1 |  | 0.19 | 284% | 5.82 | Activity (Mus musculus [4]): 23%; CLint scaled [5]: 168 mL/min/kg
CCc1cc(NC[C@H](O)CO)nc(-c2ccc(Br)c(F)c2)n1 |  | 0.59 | 283% | 5.80 | Activity (Mus musculus [4]): 16%
Cc1cc(NCCc2ccc[n+]([O-])c2)nc(-c2cc(F)c(Br)c(F)c2)n1 | 15% | 0.34 | 493% |  | 
